Experimental data reported in ChEMBL document CHEMBL1124534, “Synthesis, mechanism of action, and biological evaluation of mitosenes” (1989).
≈ marks a conversion by molar mass, not a printed value.

Key:
A204 = assay: In vitro antitumor activity against A204 rhabdomyosarcoma tumor cell line was determined; format: functional; conditions: Homo sapiens, read-out: ID50 (the source's name)
Summary of the method: (§1)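 Cell growth inhibition in vitro measured by the PIT method, with mitomycin C as positive reference.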

L1210 = assay: In vitro antitumor activity against L1210 lymphocytic leukemia tumor cell line was determined; format: functional; conditions: Mus musculus, read-out: ID50 (the source's name)
Summary of the method: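 Inhibition of L1210 leukemia colony formation in vitro, with mitomycin C as positive reference.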

Mus musculus [1] = assay: Body wieght treated/body weight untreated controls of compound (6 mg/kg) was evaluated in vivo for antitumor activity against MAC 16 in female NMRI mice on day 12; format: functional
Mus musculus [2] = assay: Body wieght treated/body weight untreated controls of compound (6 mg/kg) was evaluated in vivo for antitumor activity against MAC 16 in female NMRI mice on day 4; format: functional
Mus musculus [3] = assay: Mean relative body weight change of treated / mean relative body weight change of control when compound (2 mg/kg/day) administered to inhibit growth of human tumor xenograft GXF 97 was reported at day 14 in nude mice; format: functional
Mus musculus [4] = assay: Mean relative body weight change of treated / mean relative body weight change of control when compound (2 mg/kg/day) administered to inhibit growth of human tumor xenograft GXF 97 was reported at day 28 in nude mice; format: functional
Mus musculus [5] = assay: Percentage change in body weight [(day 6 - day 1)/ day 1] for antitumor activity against P388 Leukemia in CD2 mice at fractioned dose treatment of 1 mg/kg; format: functional
Summary of the method: (§2)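 Mouse P388 leukemia model. Drugs were given intraperitoneally, either as a single injection or once daily for 9 consecutive days (fractioned schedule). Outcomes were median survival time in days, %T/C, and % body weight change.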

Mus musculus [6] = assay: Percentage change in body weight [(day 6 - day 1)/ day 1] for antitumor activity against P388 Leukemia in CD2 mice at fractioned dose treatment of 3 mg/kg; format: functional; summary of the method: as §2
Mus musculus [7] = assay: Percent change in body weight [(day 6 - day 1)/ day 1] when P388 Leukemic CD2 mice were treated with a compound (6 mg/Kg); format: functional
Mus musculus [8] = assay: Mean relative body weight change of treated / mean relative body weight change of control when compound (2 mg/kg/day) administered to inhibit growth of human tumor xenograft GXF 97 was reported at day 21 in nude mice; format: functional
Mus musculus [9] = assay: Median survival time in days for antitumor activity against P388 Leukemia in CD2 mice at a single dose treatment of 6 mg/kg; format: functional
Summary of the method: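 P388 leukemia-bearing mice were given one intraperitoneal injection. The read-out was median survival time in days, reported alongside %T/C and % body weight change.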

Mus musculus [10] = assay: Median survival time in days for antitumor activity against P388 Leukemia in CD2 mice at fractioned dose treatment of 1 mg/kg; format: functional
Summary of the method: (§3)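 P388 leukemia-bearing mice were dosed intraperitoneally once daily for 9 consecutive days (fractioned schedule). The read-out was median survival time in days, reported alongside %T/C and % body weight change.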

Mus musculus [11] = assay: Median survival time in days for antitumor activity against P388 Leukemia in CD2 mice at fractioned dose treatment of 3 mg/kg; format: functional; summary of the method: as §3
Mus musculus [12] = assay: Percent inhibition of compound (50 mg/Kg) was evaluated in vivo for antitumor activity against MAC 13 in female NMRI mice on day 29; format: functional
Summary of the method: (§4)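 MAC 13 in female NMRI mice. Drugs were given in arachis oil BP by ip route on day 2 or day 29. % inhibition was derived from treated/untreated control tumor weight (volume); a negative value indicates stimulation.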

Mus musculus [13] = assay: Percent inhibition of compound (6 mg/kg) was evaluated in vivo for antitumor activity against MAC 13 in female NMRI mice on day 2; format: functional; summary of the method: as §4
Mus musculus [14] = assay: Percent T/C ([…]) for antitumor activity against P388 Leukemia in CD2 mice at a single dose treatment of 6 mg/kg; format: functional
Summary of the method: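 P388 leukemia mice given a single intraperitoneal injection. Median survival time (days) and body weight change were recorded. %T/C was derived from the survival of treated versus control mice.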

Mus musculus [15] = assay: Percent T/C ([…]) for antitumor activity against P388 Leukemia in CD2 mice at fractioned dose treatment of 1 mg/kg; format: functional
Summary of the method: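 P388 leukemia mice dosed intraperitoneally once daily for 9 consecutive days. Median survival time (days) and body weight change were recorded. %T/C was based on survival of treated versus control mice.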

Mus musculus [16] = assay: Percent T/C ([…]) for antitumor activity against P388 Leukemia in CD2 mice at fractioned dose treatment of 3 mg/kg; format: functional; summary of the method: as §2
Mus musculus [17] = assay: Relative tumor size on day 28 was reported when compound (2 mg/kg/day) administered to inhibit growth of human tumor xenograft GXF 97 in nude mice; format: functional
Summary of the method: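 GXF 97 human gastric xenograft grown subcutaneously in nude mice for 24 days, then mice randomized; treatment began 1 day later. Fractioned ip injections on days 1-4, or single iv injection on day 1; 4-5 mice per group. Tumor size from length and width; relative tumor size (% of controls) read at day 28.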

Mus musculus [18] = assay: Compound (40 mg/Kg) was evaluated in vivo for antitumor activity against MAC 16 in female NMRI mice on day 12 and ratio of tumor weight of treated to that of control was determined; format: functional
Mus musculus [19] = assay: Compound (40 mg/Kg) was evaluated in vivo for antitumor activity against MAC 16 in female NMRI mice on day 29 and ratio of tumor weight of treated to that of control was determined; format: functional
Mus musculus [20] = assay: Compound (6 mg/Kg) was evaluated in vivo for antitumor activity against MAC 16 in female NMRI mice on day 4 and ratio of tumor weight of treated to that of control was determined; format: functional
WiDr = assay: In vitro antitumor activity against WiDr colon carcinoma tumor cell line was determined; format: functional; conditions: Homo sapiens, read-out: ID50 (the source's name); summary of the method: as §1
Mus musculus [21] = assay: Ability of administered compound (2 mg/kg/day) to inhibit growth of human tumor xenograft GXF 97 was assessed on day 14 in nude mice
Mus musculus [22] = assay: Ability of administered compound (2 mg/kg/day) to inhibit growth of human tumor xenograft GXF 97 was assessed on day 21 in nude mice
Mus musculus [23] = assay: Ability of intravenously administered compound (2 mg/kg, single dose) to inhibit growth of human tumor xenograft GXF 97 was assessed on day 28 in nude mice
Mus musculus [24] = assay: Compound (6 mg/Kg) was evaluated in vivo for antitumor activity against MAC 13 in female NMRI mice on day 2 and ratio of tumor weight of treated to that of control was determined

## CO[C@@]12[C@H](COC(N)=O)C3=C(C(=O)C(C)=C(N)C3=O)N1C[C@@H]1N[C@@H]12 [MITOMYCIN]
A204
  IC50: 0.02 µg/mL (≈ 0.0598 µM)
L1210
  IC50: 0.031 µg/mL (≈ 0.0927 µM)
Mus musculus [1]
  BW: 96%
Mus musculus [2]
  BW: 106%
Mus musculus [3]
  BWC: 108.9%
Mus musculus [4]
  BWC: 108.4%
Mus musculus [5]
  BWC: -5.4%
Mus musculus [6]
  BWC: -8%
Mus musculus [7]
  BWC: -18.1%
Mus musculus [8]
  BWC: 108.5%
Mus musculus [9]
  MST: 21 days
Mus musculus [10]
  MST: 34 days
Mus musculus [11]
  MST: 21 days
Mus musculus [12]
  I: 92.6%
Mus musculus [13]
  I: 88.4%
Mus musculus [14]
  T/C: 191%
Mus musculus [15]
  T/C: 309%
Mus musculus [16]
  T/C: 191%
Mus musculus [17]
  Relative TS: 17%
Mus musculus [18]
  T/C: 81%
Mus musculus [19]
  T/C: 7.4%
Mus musculus [20]
  T/C: 60%
WiDr
  IC50: 0.031 µg/mL (≈ 0.0927 µM)
Mus musculus [21]
  T/C: 9.9%
Mus musculus [22]
  T/C: 4.1%
Mus musculus [23]
  T/C: 2.6%
Mus musculus [24]
  T/C: 11.6%
